The IC50 is the point on the concentration scale where inhibition reaches its midpoint. Low readings indicate greater potency in that assay, high ones weaker potency in that assay. By Ki is commonly meant a measure of affinity in units of concentration, obtained from inhibition or displacement. Read a high Ki as weaker binding.

Each structure is given as a SMILES string. Calls of active or inactive are those of the source. No cut-off for these calls is given here.

The record followed here is ChEMBL document CHEMBL4043205, “Picomolar inhibition of β-galactosidase (bovine liver) attributed to loop closure” (Bioorg Med Chem, 2017).

Assay [1] addresses T1, Beta-galactosidase (Bos taurus, UniProt Q58D55).
T1 sequence (Q58D55 whole entry): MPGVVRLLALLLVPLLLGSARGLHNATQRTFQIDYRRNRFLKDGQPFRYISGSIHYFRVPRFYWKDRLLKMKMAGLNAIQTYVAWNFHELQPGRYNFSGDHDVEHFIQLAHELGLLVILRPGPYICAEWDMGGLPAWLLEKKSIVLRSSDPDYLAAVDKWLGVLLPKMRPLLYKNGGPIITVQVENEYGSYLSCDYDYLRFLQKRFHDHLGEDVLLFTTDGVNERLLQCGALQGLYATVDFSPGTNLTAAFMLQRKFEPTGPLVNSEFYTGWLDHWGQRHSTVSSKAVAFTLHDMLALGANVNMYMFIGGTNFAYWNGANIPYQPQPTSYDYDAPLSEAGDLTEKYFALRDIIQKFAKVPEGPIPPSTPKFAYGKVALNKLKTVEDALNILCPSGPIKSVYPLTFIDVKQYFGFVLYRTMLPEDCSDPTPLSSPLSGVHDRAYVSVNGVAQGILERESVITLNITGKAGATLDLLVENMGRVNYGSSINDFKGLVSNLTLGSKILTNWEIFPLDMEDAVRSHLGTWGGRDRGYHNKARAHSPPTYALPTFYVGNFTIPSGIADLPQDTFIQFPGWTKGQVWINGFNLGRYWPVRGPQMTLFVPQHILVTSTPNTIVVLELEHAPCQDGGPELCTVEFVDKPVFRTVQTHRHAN
The assay is described as follows: Inhibition of bovine liver beta-galactosidase using 4-nitrophenyl-beta-D-galactopyranoside substrate measured over 240 mins at 10 mins intervals by UV/Vis spectroscopy. A digest of the protocol: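 Bovine liver enzyme in 5 mM HEPES pH 7.50; 4-nitrophenyl-β-D-galactopyranoside mixed with 11 inhibitor dilutions (stocks 0.005–200 μM), equilibrated 30 °C 30 min, then enzyme added. Absorbance at 405 nm followed 240 min; final reads converted to percent inhibition against buffer control, plotted versus log inhibitor concentration; duplicates.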

Assay [2] deals with T1, Beta-galactosidase. The assay is described as follows: Inhibition of bovine liver beta-galactosidase pre-incubated for 30 mins with 4-nitrophenyl-beta-D-galactopyranoside substrate before enzyme addition measured over 45 mins at 27 secs intervals by UV/Vis based spectroscopy. The gist of the method: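 Bovine liver enzyme (stock aliquot thawed, diluted in 5 mM HEPES, kept on ice). Varied 4-nitrophenyl-β-D-galactopyranoside with fixed inhibitor, pH 7.50 HEPES, equilibrated 30 °C 30 min before enzyme; 405 nm read for 45 min. Initial rates via ε 13,300 M−1 cm−1, fitted Michaelis-Menten at ≥2 inhibitor levels; competitive Ki from K′m = Km(1+[I]/Ki); duplicates, Lineweaver-Burk check.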

The nature of assay [3]: Inhibition of Aspergillus oryzae beta-galactosidase using 2-chloro-4-nitrophenyl b-dgalactopyranoside substrate.
The nature of assay [4]: Inhibition of Aspergillus oryzae beta-galactosidase using 2-chloro-4-nitrophenyl b-dgalactopyranoside substrate relative to control.
For assay [5], the target named is T2, Beta-galactosidase (Bos taurus) (UniProt Q58D55).
T2 sequence (whole entry): T1 sequence (Q58D55 whole entry)
The experiment in a line: Competitive inhibition of bovine liver beta-galactosidase using 4-nitrophenyl-beta-D-galactopyranoside substrate measured over 240 mins at 10 mins intervals by UV/Vis spectroscopy based Lineweaver-Burk plot.

The target in assay [6] is T2, Beta-galactosidase (Bos taurus). The assay is described as follows: Competitive inhibition of bovine liver beta-galactosidase using 4-nitrophenyl-beta-D-galactopyranoside substrate measured over 240 mins at 10 mins intervals by UV/Vis spectroscopy based Eddie-Hofstee plot.
Assay [7] has as its system Aspergillus oryzae. The assay is described as follows: Inhibition of Aspergillus oryzae beta-galactosidase using 2-chloro-4-nitrophenyl b-dgalactopyranoside substrate by Lineweaver-Burk plot.
In assay [8] the test system is Aspergillus oryzae. The assay is described as follows: Inhibition of Aspergillus oryzae beta-galactosidase using 2-chloro-4-nitrophenyl b-dgalactopyranoside substrate by Eddie-Hofstee plot.
Assay [9] deals with T2, Beta-galactosidase (Bos taurus). The experiment in a line: Binding affinity to bovine liver beta-galactosidase assessed as induction of changes in enzyme molar ellipticity by CD spectroscopy. The gist of the method: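 The bovine liver enzyme stock was diluted in 5 mM HEPES and kept on ice. It was mixed 1:1 by volume with aqueous inhibitor stock and equilibrated. Ellipticity was recorded from 190–275 nm at 0.5 nm resolution in a 10 mm path cell, averaging 5 scans. Spectra were background-corrected for unbound inhibitor and buffer.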

Assay [10] deals with Aspergillus oryzae. The assay is described as follows: Binding affinity to Aspergillus oryzae beta-galactosidase assessed as induction of changes in enzyme molar ellipticity by CD spectroscopy.

Turning to `CO[C@H]1C(NCc2ccc(C)cc2)=N[C@H](CO)[C@H](O)[C@@H]1O`, the IC50 against Beta-galactosidase [1] was determined as 10800 nM; in [4], 41400 nM. In addition, the values for the inhibition constant Ki (at Beta-galactosidase [2]; in [3]) were 1500 nM and 3400 nM, respectively. In assay [5], the “Inhibition mode (qualitative, Lineweaver-Burk)” value (“Inhibition mode” for short) is “Active”. For the same molecule, the “competitive inhibition (qualitative call)” value (from here on “competitive inhibition”) in [6] is “Active”. Further, in the assay with Aspergillus oryzae [7], the inhibition activity entry was “Active”. In addition, the “inhibition activity (qualitative)” value in the assay with Aspergillus oryzae [8] is “Active”. In addition, the outcome (in assay [9]; with Aspergillus oryzae [10]) was inactive.

For `N=C1N[C@H](CO)[C@H](O)[C@H](O)[C@H]1O`, the values for the IC50 (against Beta-galactosidase [1]; in [4]) were above 50000 nM and 830 nM, respectively. Also, the figures for the Ki (on Beta-galactosidase [2]; in assay [3]) were 2000 nM and 150 nM, respectively. In addition, the “Inhibition mode” value in assay [5] was “Active”. The “competitive inhibition” value in [6] is “Active”. The inhibition activity entry in the assay with Aspergillus oryzae [7] is “Active”. In the assay on Aspergillus oryzae [8], the “inhibition activity (qualitative)” value is “Active”. Also, the outcome (in assay [9]; in the assay on Aspergillus oryzae [10]) was inactive.

Turning to `OC[C@H]1N/C(=N\Cc2ccccc2F)[C@H](O)[C@@H](O)[C@H]1O`, the IC50 at Beta-galactosidase [1] was 43.1 nM; in assay [4], 117 nM. Also, the Ki on Beta-galactosidase [2] worked out at 0.23 nM; in assay [3] it was 16.1 nM. In addition, the “Inhibition mode” value in [5] is “Active”. In [6], the “competitive inhibition” value was “Active”. Further, the inhibition activity result in the assay on Aspergillus oryzae [7] was “Active”. The “inhibition activity (qualitative)” value in the assay on Aspergillus oryzae [8] is “Active”.

With `CCCCCCC/N=C1\N[C@H](CO)[C@H](O)[C@H](O)[C@H]1O`, the IC50 on Beta-galactosidase [1] came to 24.1 nM; in assay [4] it was 107 nM. The values for the Ki (on Beta-galactosidase [2]; in assay [3]) were 0.11 nM and 10.8 nM, respectively. Further, in assay [5], the “Inhibition mode” value is “Active”. The “competitive inhibition” value in assay [6] is “Active”. Besides, the inhibition activity result in the assay with Aspergillus oryzae [7] was “Active”. For the same molecule, the “inhibition activity (qualitative)” value with Aspergillus oryzae [8] is “Active”.

With `COc1ccc(C/N=C2\N[C@H](CO)[C@H](O)[C@H](O)[C@H]2O)cc1`, the IC50 at Beta-galactosidase [1] stood at 26.2 nM; in assay [4] it was 150 nM. Moreover, the Ki on Beta-galactosidase [2] turned out to be 0.12 nM; in [3], 17.1 nM. For the same molecule, the “Inhibition mode” value in assay [5] was “Active”. In addition, the “competitive inhibition” value in assay [6] is “Active”. Also, in the assay with Aspergillus oryzae [7], the inhibition activity result was “Active”. Moreover, the “inhibition activity (qualitative)” value in the assay with Aspergillus oryzae [8] is “Active”.

For `OC[C@H]1N/C(=N\CCCc2ccccc2)[C@H](O)[C@@H](O)[C@H]1O`, the figures for the IC50 (against Beta-galactosidase [1]; in assay [4]) were 41.3 nM and 36 nM, respectively. In addition, the results for the Ki (at Beta-galactosidase [2]; in assay [3]) were 0.06 nM and 8.6 nM, respectively. Besides, in assay [5], the “Inhibition mode” value was “Active”. In addition, the “competitive inhibition” value in assay [6] is “Active”. The inhibition activity entry in the assay on Aspergillus oryzae [7] was “Active”. The “inhibition activity (qualitative)” value in the assay with Aspergillus oryzae [8] was “Active”.

As for `OC[C@H]1N/C(=N\Cc2ccccc2)[C@H](O)[C@@H](O)[C@H]1O`, the figures for the IC50 (at Beta-galactosidase [1]; in assay [4]) were 18.9 nM and 49 nM, respectively. The Ki came to 0.05 nM at Beta-galactosidase [2] and 21.1 nM in [3]. Moreover, the “Inhibition mode” value in [5] is “Active”. Besides, the “competitive inhibition” value in [6] was “Active”. In the assay with Aspergillus oryzae [7], the inhibition activity result was “Active”. Besides, in the assay with Aspergillus oryzae [8], the “inhibition activity (qualitative)” value was “Active”. Further, the outcome (in [9]; with Aspergillus oryzae [10]) was inactive.

Regarding `OC[C@H]1N/C(=N\Cc2cccc(F)c2)[C@H](O)[C@@H](O)[C@H]1O`, the IC50 on Beta-galactosidase [1] was 9.4 nM; in assay [4], 115 nM. The Ki came out at 0.13 nM at Beta-galactosidase [2] and 20.3 nM in assay [3]. The “Inhibition mode” value in assay [5] was “Active”. For the same molecule, the “competitive inhibition” value in assay [6] was “Active”. Further, the inhibition activity entry in the assay with Aspergillus oryzae [7] was “Active”. Moreover, in the assay with Aspergillus oryzae [8], the “inhibition activity (qualitative)” value was “Active”.

For `Cc1ccc(CNC2=N[C@H](CO)[C@H](O)[C@H](O)C2)cc1`, the IC50 turned out to be 850 nM at Beta-galactosidase [1] and 33300 nM in [4]. For the same molecule, the Ki came to 0.6 nM at Beta-galactosidase [2] and 2400 nM in assay [3]. In addition, the “Inhibition mode” value in assay [5] was “Active”. Also, in assay [6], the “competitive inhibition” value was “Active”. For the same molecule, the inhibition activity result in the assay with Aspergillus oryzae [7] was “Active”. Also, the “inhibition activity (qualitative)” value in the assay with Aspergillus oryzae [8] is “Active”.
